A short description of data set [1]: Metabolic stability in human intestine S9 fraction assessed as half life at 2.5 uM measured upto 120 mins in presence of NADPH by LC-MS analysis. The data set is classed as ADME, subcellular. Conditions: s9, 2 h. The method in brief: (§1)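 2.5 μM compound at 37 °C in 50 mM potassium phosphate pH 7.4 with 3 mM MgCl2, 1 mM EDTA and an NADPH regenerating system. […] Sampled at 0–120 min in 20-min steps, acetonitrile quench, LC-MS of parent. T1/2 from one-phase exponential decay fit.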

A short description of data set [2]: Drug metabolism in human serum assessed as psilocin formation at 2.5 uM after 120 mins by LC-MS analysis. The data set is classed as ADME, cell-free. Conditions: 2 h. An outline of the steps: (§2)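 2.5 μM compound in 50 mM potassium phosphate pH 7.4 with 3 mM MgCl2, 1 mM EDTA and an NADPH regenerating system. Incubated at 37 °C with human liver or intestinal S9 or microsomes (400 μg/mL protein) or 10% human AB serum. Acetonitrile quench, then LC-MS; psilocin concentration read at 120 min.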

The nature of data set [3]: Metabolic stability in human intestine microsomes assessed as half life at 2.5 uM measured upto 120 mins in presence of NADPH by LC-MS analysis. In kind it is ADME, Microsome. To be noted: 2 h. The method in brief:
as §1

Data set [4] is described as follows: Metabolic stability in human liver microsomes assessed as half life at 2.5 uM measured upto 120 mins in presence of NADPH by LC-MS analysis. In kind it is ADME, Microsome. To be noted: for t1/2: microsomes, 2 h, 2.5 µM. An outline of the steps:
as §1

Data set [5] in a line: Drug metabolism in po dosed C57BL/6 mouse assessed as psilocin formation measured upto 24 hrs by LC-MS analysis. In kind it is ADME, organism-based. To be noted: in vivo, dose 1-10 mg/kg.
The nature of data set [6]: Drug metabolism in human intestine microsomes assessed as psilocin formation at 2.5 uM after 120 mins by LC-MS analysis. Conditions: 2 h. The data set is classed as ADME, Microsome. An outline of the steps: as §2
For data set [7], the system named is Mus musculus. Nature of the data set: Anxiolytic activity in non-stressed mouse assessed as reduction in marble-burying behavior by measuring decrease in number of buried marbles at 10 mg/kg, po measured after 1 day. In kind it is functional, organism-based.
Data set [8] has as its system Mus musculus. The data set can be described thus: Psychedelic activity in mouse assessed as head-twitch response at 1 mg/kg, po measured after 15 to 30 mins. In kind it is functional, organism-based. Conditions: time 15-30 min. The method in brief:
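C57BL/6 mice, singly housed for 2 days, with 30-min predose chamber acclimation. Single oral 1 mg/kg dose from 100 mM DMSO stock diluted in 0.9% saline; vehicle 1% DMSO in saline. Video-recorded after dosing; head twitches scored blind per 15-min interval (reference time course) or for the 15–30 min window. n = 2–4; one-way ANOVA.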

The nature of data set [9]: Drug metabolism in C57BL/6 mouse assessed as psilocin formation at 10 mg/kg, po measured after 8 hrs by LC-MS analysis. The data set is classed as ADME, organism-based. To be noted: in vivo.
Data set [10] has as its system Mus musculus. Nature of the data set: Anxiolytic activity in non-stressed mouse assessed as reduction in marble-burying behavior by measuring decrease in number of buried marbles at 10 mg/kg, po measured upto 7 days. The data set is classed as functional, organism-based. To be noted: time <= 7.0 day.
Data set [11] can be described thus: Drug metabolism in human liver microsomes assessed as psilocin formation at 2.5 uM after 120 mins by LC-MS analysis. The data set is classed as ADME, Microsome. To be noted: 2 h. An outline of the steps: as §2
Data set [12] can be described thus: Metabolic stability in human serum assessed as half life at 2.5 uM measured upto 120 mins in presence of NADPH by LC-MS analysis. The data set is classed as ADME, cell-free. Conditions: 2 h. An outline of the steps:
as §1

A short description of data set [13]: Metabolic stability in human liver S9 fraction assessed as half life at 2.5 uM measured upto 120 mins in presence of NADPH by LC-MS analysis. The data set is classed as ADME, subcellular. Conditions: for t1/2: s9, 2 h, 2.5 µM. The method in brief: as §1
The nature of data set [14]: Drug metabolism in human liver S9 fraction assessed as psilocin formation at 2.5 uM after 120 mins by LC-MS analysis. The data set is classed as ADME, subcellular. To be noted: s9, 2 h. The method in brief: as §2
A short description of data set [15]: Drug metabolism in human intestine S9 fraction assessed as psilocin formation at 2.5 uM after 120 mins by LC-MS analysis. The data set is classed as ADME, subcellular. Conditions: s9, 2 h. An outline of the steps:
as §2

Data set [16] can be described thus: Drug metabolism in C57BL/6 mouse assessed as psilocin formation at 1 mg/kg, iv measured upto 24 hrs by LC-MS analysis. The data set is classed as ADME, organism-based. To be noted: in vivo.
The nature of data set [17]: Drug metabolism in C57BL/6 mouse assessed as psilocin formation at 10 mg/kg, po measured at 24 hrs by LC-MS analysis. To be noted: in vivo. The data set is classed as ADME, organism-based.

Active and inactive are the calls of the source.

Take `CN(C)CCc1c[nH]c2cccc(OC(=O)SCc3ccccc3)c12`: the t1/2 in data set [1] came to 50 min; in data set [3], 71 min; in data set [12], 14 min. Also, the Drug metabolism in data set [2] is 0.385 µM; in data set [5], “Dose-Dependent Effect”; in data set [6] it was 0.156 µM; in [9], “Metabolite_Notdetected”; in [11] it was 2.105 µM; in data set [14] it was 1.233 µM. Moreover, the Drug metabolism in data set [15] was 0 µM; in [16], “Metabolite_Detected”. The half-life (as a rule, the time needed for the level to fall by half in the phase considered) at 2.5 µM in [4] (liver microsomes) was 6 min; in data set [13] (liver S9 fraction) it was 5 min. Also, the result in the data set on Mus musculus [7], with Mus musculus [8] and in the data set on Mus musculus [10] was Active.
On to `CN(C)CCc1c[nH]c2cccc(O[Si](C)(C)C(C)(C)C)c12`, for which the Drug metabolism is 0 µM in data set [2]; “Dose-Dependent Effect” in data set [5]; 0 µM in [6]; “Metabolite_Notdetected” in data set [9]; 0.012 µM in data set [11]; 0 µM in data set [14]. Besides, in data set [15], the Drug metabolism was 0 µM. Moreover, the t1/2 is 347 min in [4] and 191 min in data set [13]. Moreover, the outcome in the data set on Mus musculus [8] was Active.
For `CCCC(=O)OCOc1cccc2[nH]cc(CCN(C)C)c12`, the t1/2 in data set [1] stood at 241 min; in data set [3], 74 min; in data set [4] it was 3 min; in data set [12] it was 2 min; in data set [13], 4 min. For the same compound, the Drug metabolism in [2] was 0 µM; in data set [5] it was “Dose-Dependent Effect”; in [6], 0.043 µM; in [9], “Metabolite_Notdetected”; in [11] it was 0.073 µM; in data set [14], 0.012 µM. The Drug metabolism in data set [15] amounted to 0.018 µM. For the same compound, in the data set on Mus musculus [8], the outcome was inactive.
Take `CC(C)OC(=O)OCOc1cccc2c1c(CCN(C)C)cn2COC(=O)OC(C)C`: the t1/2 worked out at 266 min in [1]; 894 min in data set [3]; 104 min in [4]; 3 min in data set [12]; 293 min in data set [13]. In addition, the Drug metabolism is 0 µM in data set [2]; “Dose-Dependent Effect” in data set [5]; 0 µM in data set [6]; “Metabolite_Notdetected” in [9]; 0.056 µM in data set [11]; 0.186 µM in [14]. Moreover, the Drug metabolism in data set [15] was found to be 0 µM.
`CN(C)CCc1c[nH]c2cccc(OC(=O)OCc3ccccc3)c12`: the results for the t1/2 in data set [1], in data set [3] and in data set [4] were 529 min, 211 min and 113 min, respectively. In addition, the Drug metabolism in data set [2] is 0 µM; in [5], “Dose-Dependent Effect”; in data set [6], 0.038 µM; in data set [17] it was “Metabolite_Detected”; in data set [11], 0.114 µM; in data set [14], 0.084 µM. In addition, the Drug metabolism in [15] is 0.044 µM; in data set [16], “Metabolite_Detected”.
On to `CN(C)CCc1c[nH]c2cccc(OC(=O)c3ccc(Br)cc3)c12`, for which the t1/2 in data set [1] is reported as 69 min; in data set [3], 71 min; in [4] it was 87 min; in data set [12] it was 19 min; in data set [13], 39 min. Moreover, the Drug metabolism is 2.01 µM in data set [2]; “Dose-Dependent Effect” in data set [5]; 0.018 µM in [6]; “Metabolite_Notdetected” in data set [9]; 1.31 µM in data set [11]; 0.689 µM in data set [14]. Further, the Drug metabolism in [15] was 0 µM.
With `COc1ccc(C(=O)Oc2cccc3[nH]cc(CCN(C)C)c23)cc1`, the t1/2 was found to be 132 min in data set [1]; 315 min in [3]; 17 min in [4]; 1 min in [12]; 21 min in data set [13]. The Drug metabolism in data set [2] is 1.097 µM; in data set [5], “Dose-Dependent Effect”; in data set [6] it was 0.041 µM; in data set [9], “Metabolite_Notdetected”; in data set [11] it was 2.718 µM; in data set [14], 1.95 µM. Moreover, the Drug metabolism is 0.114 µM in [15] and “Metabolite_Detected” in data set [16]. Further, the result with Mus musculus [7], with Mus musculus [8] and with Mus musculus [10] was Active.
Consider `CCCCC(=O)OCOc1cccc2[nH]cc(CCN(C)C)c12`, for which the t1/2 is recorded as 39 min in data set [1]; 112 min in data set [3]; 4 min in data set [4]; 3 min in data set [12]; 5 min in [13]. The Drug metabolism in [2] is 0 µM; in data set [5], “Dose-Dependent Effect”; in [6], 0.081 µM; in data set [9], “Metabolite_Notdetected”; in data set [11], 0.132 µM; in [14] it was 0.07 µM. In addition, the Drug metabolism was 0.055 µM in data set [15] and “Metabolite_Detected” in data set [16].
For `CN(C)CCc1c[nH]c2cccc(OC(=O)c3cccc4c3OCCO4)c12`, the Drug metabolism in [2] is 0 µM; in data set [5], “Dose-Dependent Effect”; in [6] it was 0 µM; in data set [9], “Metabolite_Notdetected”; in data set [11], 0.329 µM; in data set [14], 0.145 µM. In addition, in [15], the Drug metabolism is 0 µM. In addition, the t1/2 in [3] is listed as 113 min; in data set [4], 390 min; in data set [13], 529 min. Also, the outcome with Mus musculus [8] was inactive.
`CN(C)CCc1c[nH]c2cccc(OC(=O)c3c(F)c(F)c(F)c(F)c3F)c12`: the t1/2 in [1] amounted to 56 min; in [3], 32 min; in data set [4], 1 min; in data set [12], 0.7 min; in [13] it was 1 min. Besides, the Drug metabolism was 0.45 µM in [2]; “Dose-Dependent Effect” in data set [5]; 0.786 µM in data set [6]; “Metabolite_Notdetected” in [9]; 2.554 µM in data set [11]; 1.244 µM in data set [14]. In addition, the Drug metabolism in data set [15] is 0.533 µM. For the same compound, the result in the data set on Mus musculus [8] was Active.
Take `CN(C)CCc1c[nH]c2cccc(OC(=O)CC3CC3)c12`: the t1/2 in [1] was determined as 104 min; in data set [3] it was 62 min; in data set [4] it was 1 min; in [12], 1 min; in [13], 3 min. Further, the Drug metabolism in [2] was 0.778 µM; in data set [5], “Dose-Dependent Effect”; in [6], 0.927 µM; in data set [9], “Metabolite_Notdetected”; in data set [11], 1.89 µM; in [14], 1.343 µM. The Drug metabolism in [15] is 1.384 µM; in data set [16], “Metabolite_Detected”. Further, the result in the data set with Mus musculus [7] and in the data set on Mus musculus [8] was Active.

Source of the values: ChEMBL document CHEMBL5335796, “Novel Psilocin Prodrugs with Altered Pharmacological Properties as Candidate Therapies for Treatment-Resistant Anxiety Disorders” (J Med Chem, 2024).
